From PubChem
Dynein cargo inh: blocks dynein driven cargo transport along microtubules; 3617.4 mouse cells, GR-EGFP nuclear translocation imaging; test concentration mostly 20 µM; stimulated with dexamethasone, 1 µM; active compounds read low; z-score, hits read low; 0.47% of 220,000 active; AID 1381;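 active = plate z-score of nuclear minus cytoplasmic receptor signal below a set negative limit, without overly bright fluorescence or cell loss, cut at about -3.5 in these data, passing the limit was not always enough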;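 also: z-score of nuclear minus cytoplasmic ring GR-EGFP intensity difference per well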
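medium = tetracycline-free induction medium containing charcoal-stripped FBS | also added = 1.0 µM final dexamethasone stimulus | schedule = 48 h induction, 1 h compound, 30 min dex at 37 °C | technique = fixed, Hoechst-stained cells imaged at 10x for EGFP | measure = GR-EGFP nuclear translocation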
Beta2AR agonist: agonists of human beta-2 adrenergic receptor inducing internalization | P07550 | Am2.2-beta2AR cells, FAP receptor internalization, flow cytometry | response, % (test concentration not listed) | 0.43% of 340,000 active;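 active = response above a set limit, near 3 SD of response in nonfluorescent compounds, cut at about 42% in these data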
UPR XBP1 act: activators of adaptive arm of unfolded protein response (XBP1). AID 463104. 0.33% of 330,000 active. activation, % at 20 µM. CHO-XBP1 luciferase reporter, IRE1-XBP1 UPR activation, luminescence; percent of tunicamycin response, DMSO as zero;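 active = versus positive control, 20 µM dose yields 30% or more activation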;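 also: 100% = tunicamycin at 10 µg/mL and 0% = DMSO only wells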
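assay system = CHO-XBP1 luciferase reporter cells | amount = 1000 cells/well | buffer or medium = F12 plus 10% FBS | compound dosing = single point, 20 µM final compound, 1% DMSO | incubation = 16-18 h cell attachment at 37 °C, then 6 h compound exposure | detection = Steady-Glo luminescence read | controls = tunicamycin 10 µg/mL and vehicle-only wells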
Mdm2 ligase inh: Mdm2 E3 ligase (human) inhibition | cell-based MDM2 ubiquitination luciferase reporter, 2 h; 0 = plate control, 100 = twice control, blank-subtracted | signal enhancement, % at 5 µM | AID 1230 | 0.11% of 210,000 active;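 active = signal enhancement of 30% or more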;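 also: luminescence tracks abundance of the self-degrading MDM2-luciferase fusion protein; higher signal means inhibition of MDM2 E3 ligase activity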
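system = mammalian cells stably expressing self-ubiquitinating, self-degrading MDM2 E3–luciferase fusion | quantity = 2000 cells per well seeded | incubation = 4 h cell settling then 2 h compound exposure, 37 °C | signal = SteadyLite luminescence, 15 min reagent step | benchmarks = plate control and blank wells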
UPR CHOP act: apoptotic UPR (CHOP) activation; CHO-CHOP luciferase reporter, luminescence; percent of tunicamycin response over DMSO baseline; activation, % at 10 µM; 0.34% of 330,000 active;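 active = at 10 µM dose, activation of 40% or more, normalized to positive control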;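 also: 100% = tunicamycin at 10 µg/mL and 0% = DMSO alone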
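Evaluation: % reporter activation, DMSO baseline versus tunicamycin full activation; System: CHO-CHOP luciferase reporter cell line; Input: 500 cells/well; Incubation: 6 h compound treatment, 37 °C; Measured by: Steady-Glo luciferase luminescence; Dosing: one dose, 10 µM in 0.5% DMSO; Buffer or medium: F12 medium, 10% FBS; Benchmarks: positive tunicamycin 10 µg/mL, negative DMSO alone.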
Mdm2 MdmX PPI: inhibitors of human Mdm2/MdmX interaction | O15151+Q00987 | SaOS-2 split-luciferase Mdm2/MdmX complementation, luminescence | inhibition, % at 8 µM | 3% of 330,000 active;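 active = inhibition of at least 50% at 8 µM in the primary screen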
Target sequence (O15151 whole entry, looked up): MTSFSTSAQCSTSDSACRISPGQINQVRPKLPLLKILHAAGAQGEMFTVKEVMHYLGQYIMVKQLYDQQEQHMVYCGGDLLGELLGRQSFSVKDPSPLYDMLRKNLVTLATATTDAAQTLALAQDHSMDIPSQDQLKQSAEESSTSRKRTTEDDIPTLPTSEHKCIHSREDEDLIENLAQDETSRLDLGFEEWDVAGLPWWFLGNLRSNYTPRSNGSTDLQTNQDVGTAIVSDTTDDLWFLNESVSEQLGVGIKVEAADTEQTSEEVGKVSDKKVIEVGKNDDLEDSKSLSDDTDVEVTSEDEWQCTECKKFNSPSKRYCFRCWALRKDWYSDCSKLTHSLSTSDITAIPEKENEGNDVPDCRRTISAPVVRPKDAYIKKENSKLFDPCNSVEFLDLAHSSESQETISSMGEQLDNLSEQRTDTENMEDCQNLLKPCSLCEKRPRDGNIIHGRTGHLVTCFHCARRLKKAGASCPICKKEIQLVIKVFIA
Target sequence (Q00987 whole entry, looked up): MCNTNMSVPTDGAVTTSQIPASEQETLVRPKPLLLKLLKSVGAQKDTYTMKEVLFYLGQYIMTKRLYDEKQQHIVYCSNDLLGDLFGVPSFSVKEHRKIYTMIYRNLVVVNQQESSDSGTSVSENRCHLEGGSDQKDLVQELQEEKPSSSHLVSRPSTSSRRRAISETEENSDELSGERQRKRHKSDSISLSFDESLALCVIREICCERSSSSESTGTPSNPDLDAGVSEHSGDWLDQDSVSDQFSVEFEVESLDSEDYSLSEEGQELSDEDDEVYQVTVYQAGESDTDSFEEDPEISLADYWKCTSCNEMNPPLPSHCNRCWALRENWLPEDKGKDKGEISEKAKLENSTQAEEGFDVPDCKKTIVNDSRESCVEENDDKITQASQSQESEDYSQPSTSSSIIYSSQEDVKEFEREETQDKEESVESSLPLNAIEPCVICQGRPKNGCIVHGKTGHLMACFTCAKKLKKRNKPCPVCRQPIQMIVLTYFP
Mdm2 MdmX conf: confirmation of human Mdm2/MdmX interaction inhibitors; shares compounds with Mdm2 MdmX PPI; Mdm2-MdmX binding, luminescent assay; inhibition, % at 8 µM; 55% of 10,000 active; in the data active = inhibition above about 40%
Full FLuc ctr: counter-screen for Mdm2/MdmX inhibitors: full-length luciferase; shares compounds with Mdm2 MdmX PPI; SaOS-2 full-length luciferase counterscreen, luminescence; inhibition, % at 8 µM; 77% of 6,200 active; AID 504607;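 active = mean inhibition at 8 µM reaching about 37%, which flags the compound as non-specific, limit read from the data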;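 also: p53-null SaOS-2 cells with luciferase driven by a doxycycline-inducible promoter; compound on cells about two nights before reading with doxycycline added after day one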
Starred values were filed as active, the others as inactive; nt = no result given. In the library only some 3.7% were active in any assay of this set; here they are far more common.

SMILES	Dynein cargo inh	Beta2AR agonist	UPR XBP1 act	Mdm2 ligase inh	UPR CHOP act	Mdm2 MdmX PPI	Mdm2 MdmX conf	Full FLuc ctr
COc1ccc(CCNc2c3ccccc3nc3ccccc23)cc1OC	-0.164	5.0	-0.5	0.8	1.4	50.5*	26.4	nt
COc1ccc(S(=O)(=O)NCc2ccccn2)cc1NC(=O)c1ccccc1	nt	-14.3	-1.2	nt	-0.8	44.8	nt	nt
CCCOc1ccc(Cc2c(O)nc(SC)[nH]c2=O)cc1	nt	-5.1	-3.4	nt	0.8	-14.2	nt	nt
COc1ccc(CCNC(=O)[C@H](C)NC(=O)N2CCn3c2nc2ccccc23)cc1OC	nt	-6.0	-3.2	nt	0.3	-2.7	nt	nt
Cc1cc(C2(c3ccc(O)c(C)c3)C(=O)Nc3ccccc32)ccc1O	-2.69	3.6	1.1	-23.1	1.0	57.1*	39.0	nt
O=S(=O)(c1ccc(Cl)cc1)c1cnc2ccccc2n1	-0.573	4.5	-0.5	-11.5	-1.2	53.1*	17.6	nt
Cc1ccc2c(C)nc(Nc3nc(CSc4nnnn4-c4ccccc4)cc(=O)[nH]3)nc2c1	-0.21	-11.0	0.1	-30.1	-2.4	88.8*	61.0*	62.6*
O=S(=O)(c1ccc2c(c1)C(=NO)c1cc(S(=O)(=O)N3CCCCC3)ccc1-2)N1CCCCC1	0.398	30.5	133.6*	1.0	148.6*	94.9*	99.2*	1.6
NC(=O)c1c(NC(=O)c2ccc([N+](=O)[O-])o2)sc2c1CCCC2	nt	31.7	0.6	nt	18.7	13.8	nt	nt
NS(=O)(=O)c1ccc(CCNC(=O)c2cc(-c3ccccn3)nc3ccc(Br)cc23)cc1	-0.416	1.8	15.2	-7.4	5.6	76.9*	16.3	nt
COc1cc(/C=C2/SC(=Nc3ccc(O)cc3)NC2=O)ccc1O	-0.585	-23.9	14.5	-11.8	0.6	74.1*	72.0*	68.2*
O=C(CSc1nccn1Cc1ccco1)Nc1ccccc1	nt	-3.5	0.2	nt	2.5	-9.2	nt	nt
O=[N+]([O-])c1ccc(Sc2nnnn2-c2ccccc2)c(Cl)c1	-0.33	-4.0	0.1	-7.7	-1.0	48.9	nt	nt
CC(C)(C)OC(=O)NCCCC[C@H](NC(=O)c1[nH]cnc1C(=O)Nc1ccc(CNC(=O)OC(C)(C)C)cc1)C(=O)OC(C)(C)C	-0.597	nt	7.2	-11.3	11.2	87.3*	46.6*	75.4*
CC(=O)NC1C(=O)N=C(SCc2ccccc2)NC1=O (stereo unspecified)	-0.407	0.8	0.2	-9.3	-1.0	-24.3	nt	nt
CCCN(CC(=O)Nc1ccccc1C)C(=O)COc1c(C)cccc1C	nt	-4.4	-2.1	nt	-0.7	-8.5	nt	nt
COc1ccc(Nc2cc(Nc3cc(OC)c(OC)c(OC)c3)ncn2)cc1	nt	11.9	-1.0	nt	0.5	65.4*	23.6	nt
CCOc1cc2c(cc1/C=C/c1noc(C)c1[N+](=O)[O-])OC(C)C2 (stereo unspecified)	nt	-765.9	8.1	nt	1.3	27.7	nt	nt
CN1CCN(C(=O)CCCN2C(=O)/C(=C/c3ccccc3)SC2=S)CC1	nt	-15.4	-3.8	nt	2.7	52.5*	33.7	30.5
CCOC(=O)N1CCC(NC(=O)c2cc(COc3c(C)cccc3C)on2)CC1	nt	-4.2	-4.2	nt	3.5	15.6	nt	nt
Cc1nc(N=C(N)N)nc2ccccc12	-0.847	2.8	-1.0	-21.6	-1.6	39.3	nt	nt
NC(=S)N/N=C/c1ccccc1OCc1cccc(Cl)c1	-0.506	0.1	10.6	-27.1	7.5	52.5*	24.4	nt
COc1ccc(/C=N/NC(=O)COc2ccccc2-c2ccccc2)cc1	1.75	12.6	9.1	-10.7	0.8	55.9*	67.8*	90.5*
CC(C)c1c(O)ccc2c1CC[C@H]1C(C)(C)CCC[C@]21C	nt	18.3	nt	nt	nt	nt	nt	nt
O=C(c1ccc(Cl)cc1)C(CN1CCCCC1)c1ccccc1 (stereo unspecified)	nt	3.4	-7.9	nt	203.3*	94.2*	55.0*	42.4*
SMILES	Dynein cargo inh	Beta2AR agonist	UPR XBP1 act	Mdm2 ligase inh	UPR CHOP act	Mdm2 MdmX PPI	Mdm2 MdmX conf	Full FLuc ctr
Cc1ccc(NC(=O)Cc2cc(C(=O)O)c3ccccc3n2)c(C)c1	1.48	6.6	10.2	-5.7	15.8	81.9*	58.8*	40.3*
O=C1N=c2ccccc2=C1c1sc(=S)n(NC(=O)c2ccccc2)c1O	1.09	-1.4	-1.5	3.5	-0.7	-4.4	nt	nt
O=C(Nc1ccccc1Br)C1CC(=O)N(c2ccc3c4c(cccc24)CC3)C1 (stereo unspecified)	0.00225	19.9	0.9	3.0	-1.8	50.4*	57.1*	65.3*
Cc1cc(C)cc(C(=O)NCCC(=O)NCc2cc(=O)n(C)c(=O)n2C)c1	nt	0.6	-7.0	nt	1.3	21.2	nt	nt
O=S(=O)(c1c(Cl)cc(Br)cc1Cl)N1CCN(C(=S)NC2CC2)CC1	nt	-24.9	-2.1	nt	1.2	19.1	nt	nt
Cc1ccc(S(=O)(=O)c2nnn3c2nc(NC2CCN(Cc4ccccc4)CC2)c2ccccc23)cc1C	nt	41.1	0.2	nt	3.4	63.7*	39.4	51.5*
CCCCN(CC)CCNC(=O)c1cc2c(=O)n(C)c3ccccc3c2s1	nt	14.1	3.7	nt	1.3	37.2	nt	nt
CCN(C[C@H]1N[C@@](CC)(C(=O)OC)[C@H]2C(=O)N(Cc3ccccc3)C(=O)[C@@H]12)S(=O)(=O)c1ccc(OC(F)(F)F)cc1	nt	3.7	-1.9	nt	0.8	45.2	nt	nt
CCC1CCCCN1CCCNC(=O)c1cn(CC)c2ccc(S(=O)(=O)N3CCc4ccccc4C3)cc2c1=O (stereo unspecified)	0.505	8.7	3.6	-45.4	0.5	90.4*	50.1*	55.2*
Cc1nnc(NC(=O)Nc2cccc(Cl)c2)s1	0.253	10.8	1.7	-1.4	3.1	15.6	nt	nt
COc1cccc(/C=N/NC(=O)CNC(=O)/C=C\c2ccccc2)c1O	nt	6.5	-0.5	nt	4.3	35.0	nt	nt
N=c1c(C(=O)NC2CCCCC2)cc2c(=O)n3ccccc3nc2n1Cc1ccc(F)cc1	nt	-1.1	-0.5	nt	-1.1	36.2	nt	nt
COC(=O)c1c(C)n(-c2ccc(C)cc2)c2ccc(O)cc12	0.731	-3.1	0.4	-0.9	4.1	52.6*	45.6*	54.7*
CCOC(=O)c1cc2c(ccn2C)n1CC(=O)N(Cc1ccccc1)c1ccc(F)cc1	0.386	-4.3	-2.5	-18.9	0.6	28.6	nt	nt
CC1(C)Oc2ccc3ccc(=O)oc3c2-c2cn[nH]c21	3.68	7.1	15.0	-14.3	-1.1	59.9*	19.1	nt
